ERAP1 inh – human ERAP1 aminopeptidase inhibitors, primary screen, biochemical, single point, plate reader. Endoplasmic reticulum aminopeptidase 1 (Homo sapiens), Q9NZ08. recombinant ERAP1, Leu-AMC fluorescence, 60 min. inhibition, % at 10.7 µM. hit rate 0.15% among 340,000;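 active = mean replicate inhibition of at least 30%, or all replicates individually reaching that 30% level; inactive = mean below 30% and not every replicate reaching it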
RAD52 inh – RAD52 DNA annealing inhibitors, primary screen, biochemical, FRET, single point, set 2 | inhibition, % at 18.7 µM | DNA repair protein RAD52 homolog (Homo sapiens), P43351 | recombinant RAD52 DNA annealing, FRET fluorescence | hit rate 0.46% among 360,000;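 active = every replicate showing at least 50% inhibition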
Target sequence (P43351 whole entry, looked up): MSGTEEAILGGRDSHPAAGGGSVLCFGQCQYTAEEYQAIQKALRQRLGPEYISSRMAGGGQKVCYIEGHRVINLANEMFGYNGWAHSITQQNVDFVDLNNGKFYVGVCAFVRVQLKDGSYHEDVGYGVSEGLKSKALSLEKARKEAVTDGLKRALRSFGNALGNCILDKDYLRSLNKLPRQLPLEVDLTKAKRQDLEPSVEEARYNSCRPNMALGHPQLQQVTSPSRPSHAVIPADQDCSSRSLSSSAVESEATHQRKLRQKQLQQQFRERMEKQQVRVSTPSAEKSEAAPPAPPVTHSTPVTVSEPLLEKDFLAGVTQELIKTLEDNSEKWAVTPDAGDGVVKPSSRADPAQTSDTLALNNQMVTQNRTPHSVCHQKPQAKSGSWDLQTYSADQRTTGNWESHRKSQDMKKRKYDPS
S100A4 inh HTS – inhibitors of S100A4-myosin IIA peptide binding, primary screen, biochemical, fluorescence polarization, TAMRA-MyoIIA peptide. Protein S100-A4 (Homo sapiens), P26447. inhibition, % at 10.7 µM. hit rate 0.14% among 360,000. AID 652163, 2013;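 active = mean inhibition of at least 70% across replicates, with every replicate also reaching that level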
Target sequence (P26447 whole entry, looked up): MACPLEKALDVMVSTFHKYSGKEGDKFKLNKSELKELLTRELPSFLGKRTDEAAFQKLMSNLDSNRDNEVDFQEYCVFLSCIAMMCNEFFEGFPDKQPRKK
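Material: S100A4 monomer protein / Buffer or medium: 50 mM HEPES pH 7.2, 10 mM CaCl2, 100 mM KCl / Times: 5 min incubation before reading / Benchmarks: neutral control DMSO, positive control TFP / Reagent: labelled myosin peptide probe, 5 nM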
INS-1E GSIS act – GLuc luminescence reporter in INS-1E cells, primary screen for activators of glucose-dependent secretion of insulin. INS-1E GLuc reporter insulin secretion, 2-3 h. activation, % at 16.6 µM. hit rate 0.61% among 370,000. AID 743287, 2014;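 active = lowest replicate activation of at least 40%, so every replicate reaches that level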
AF4-AF9 inh – inhibitors of AF4 peptide binding to AF9, primary screen, biochemical, AlphaScreen, biotin-AF4 peptide, FLAG-AF9, single point. Protein AF-9 (Homo sapiens), P42568. inhibition, % at 10 µM. hit rate 0.47% among 350,000;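 active = every replicate reaching a set inhibition limit, whatever the replicate mean, cut at about 25% in these data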
A number is an active result; i = inactive; nt = no result given. In the library only some 1.5% were active in any assay of this set; here they are far more common.

SMILES | ERAP1 inh | RAD52 inh | S100A4 inh HTS | INS-1E GSIS act | AF4-AF9 inh
Cc1ccc(NC(=O)c2cc(N3C(=O)C=CC3=O)ccc2Cl)cc1C | nt | nt | nt | 49.5 | nt
O=C(NCc1cccnc1)c1cccc(S(=O)(=O)NCc2ccccc2)c1 | i | i | i | 46.0 | i
NC(=O)CC(NC(=O)Cc1cccc2ccccc12)c1ccc(NC2CCN(Cc3ccccc3)CC2)c([N+](=O)[O-])c1 (stereo not given) | i | i | i | i | 53.6
COc1cccc(NC(=O)N(C)C[C@H]2Oc3cc(C#CC4(O)CCCC4)ccc3S(=O)(=O)N([C@H](C)CO)C[C@H]2C)c1 | i | i | 95 | i | i
O=C(C1CC1)N1C[C@@H]2N[C@H](C1)C2c1ccc(-c2cccc(F)c2)cc1 (stereo not given in full) | nt | nt | nt | i | nt
C[C@H](CO)N1C[C@H](C)[C@@H](CN(C)C(=O)C2CCC2)Oc2cc(C#Cc3ccncc3)ccc2S1(=O)=O | i | i | i | i | i
COc1cccc(CNC(=O)c2cccnc2Sc2ccccc2)c1 | i | i | i | 48 | i
Cn1c(SCC(=O)NC2CCCC2)nnc1C(F)(F)F | i | i | i | i | i
COc1ccc(S(=O)(=O)N(C)C[C@@H]2Oc3ncccc3C(=O)N([C@H](C)CO)C[C@@H]2C)cc1 | 42.5 | i | i | i | i
O=C(Cn1cnc2c(OCc3ccccc3)ncnc21)NCc1ccccn1 | i | i | i | 41 | i
CC(C)[C@@H](C(=O)NC1CCN(Cc2ccccc2)CC1)N1C(=O)N2CCc3c([nH]c4ccccc34)[C@@]2(C)C1=O | i | i | i | nt | 26.7
COc1ccc(-c2cnnn2-c2ccc(N)cc2)cc1OC | nt | nt | nt | 53 | nt
C[C@H](CO)N1C[C@H](C)[C@H](CN(C)C(=O)C2CCC2)Oc2ncc(C#Cc3cccc(F)c3)cc2C1=O | i | i | i | i | i
Cn1cnc([N+](=O)[O-])c1Sc1ncnc2nc[nH]c12 | i | i | i | i | nt
CN1C(=S)N(c2ccccc2)C(=O)/C1=C/c1cccs1 | nt | nt | nt | 68 | nt
CCN1CCN(c2cc(C)c3cc(NC(=S)NCCN(C)C)ccc3n2)CC1 | i | 97.6 | i | i | i
CCCC(=O)Nc1ccc2c(c1)C(=O)N(C)C[C@H](OC)[C@H](C)CN(CC1CCCC1)[C@@H](C)CO2 | i | i | i | i | i
CCC(C)NC(=O)CSc1ncnc2sccc12 (stereo not given) | i | i | i | i | i
O=C1NC(c2ccccc2)c2c(-c3ccccc3)n[nH]c21 (stereo not given) | i | i | i | 54 | nt
O=C(C[C@H]1C[C@@H]2c3cc(NC(=O)Nc4ccc(F)cc4)ccc3O[C@@H]2[C@@H](CO)O1)NC1CCCCC1 | nt | nt | nt | i | nt
CC1CCCCN1CCNC(=O)Cn1nc(-c2ccccc2)ccc1=O (stereo not given) | i | i | i | i | i
OC(c1ccccc1)(c1ccccc1)C1CCN(CCCOc2cc(F)cc(F)c2)CC1 | i | i | i | i | nt
Cc1cc(C)nc(Sc2ccc([N+](=O)[O-])cc2[N+](=O)[O-])n1 | nt | nt | nt | i | nt
COc1ccc(-n2c3c(c(=O)[nH]c2=O)C(NC(C)=O)(C(F)(F)F)C(=O)N3)cc1 (stereo not given) | i | i | i | i | i
CC(C)NC(=O)Nc1cccc2c1O[C@@H](CN(C)S(C)(=O)=O)[C@H](C)CN(C)C2=O | nt | nt | nt | i | nt
SMILES | ERAP1 inh | RAD52 inh | S100A4 inh HTS | INS-1E GSIS act | AF4-AF9 inh
C[C@@H]1CN([C@H](C)CO)S(=O)(=O)c2ccc(C#Cc3ccc(F)cc3)cc2O[C@@H]1CN(C)C(=O)CN(C)C | i | 65 | i | i | i
COc1cc(S(=O)(=O)Nc2ccc(C)cc2)ccc1N=Cc1c(C)c(C#N)c(=O)n(C)c1O | i | i | 79.6 | i | i
COCC(=O)N1C[C@H](C)[C@@H](OC)CN(C)C(=O)c2cc(NC(=O)c3cc(C)on3)ccc2OC[C@H]1C | nt | nt | nt | i | nt
CCN1CCN(C(c2ccc(C(F)(F)F)cc2)c2ccc3cccnc3c2O)CC1 (stereo not given) | i | i | i | i | 84.9
CCCN(C)C[C@H]1Oc2ncc(-c3cccc(C(=O)N(C)C)c3)cc2C(=O)N([C@H](C)CO)C[C@@H]1C | i | i | i | i | i
c1ccc(-c2nnc3ccc(N4CCC5(CC4)OCCO5)nn23)cc1 | nt | nt | nt | 60.8 | nt
O=C(N[C@H]1CC[C@H](CCn2cc(-c3ccccn3)nn2)O[C@@H]1CO)c1ccccc1 | i | i | i | i | i
C[C@H](CO)N1C[C@H](C)[C@H](CN(C)C(=O)CN(C)C)Oc2cc(C#Cc3ccc(F)cc3)ccc2S1(=O)=O | i | 60 | i | i | i
CCCCN(C)CCNC(=S)Nc1ccc2nc(N3CCN(CC)CC3)cc(C)c2c1 | i | 95.3 | i | i | i
CC(C)[C@@H](C)NC(=O)N(C)C[C@H]1OCc2ccccc2-c2ccccc2C(=O)N([C@H](C)CO)C[C@@H]1C | i | i | i | i | i
COc1ccc(CCC(=O)Nc2ccc(C)c(S(=O)(=O)N(C)C)c2)cc1OC | nt | nt | nt | i | nt
O=C(C[C@@H]1C=C[C@@H](NC(=O)C2CCOCC2)[C@@H](CO)O1)Nc1nccs1 | i | i | i | i | i
COc1ccc(CN(C)C[C@H]2OCCCC[C@H](C)Oc3ccc(NS(=O)(=O)c4ccc(Cl)cc4)cc3C(=O)N([C@H](C)CO)C[C@@H]2C)cc1 | i | i | i | i | i
COc1ccc(C2C3=C(CCCC3=O)N(CC(=O)O)C3=C2C(=O)CCC3)cc1Cl | 31 | i | i | i | i
COc1ccc(N2CCN(c3cc(C)c4cccc(C)c4n3)CC2)cc1 | i | i | i | i | i
Nc1c(-c2ccccc2)nc2ncccn12 | i | i | i | 49 | nt
CC(C)NC(=O)N1CC2(C1)[C@@H](c1ccccc1)[C@H](CO)N2C(=O)C1CC1 | i | i | i | i | i
Cc1ccc2c(c1)C=CC(C#N)N2C(=O)c1ccccc1 (stereo not given) | i | i | i | 50 | i
O=C(Cc1ccc(NC2=NC3CS(=O)(=O)CC3S2)cc1)NCCc1ccccc1 (stereo not given) | i | i | i | i | i
CC(=O)Nc1cccc2c1O[C@@H](CN(C)S(C)(=O)=O)[C@H](C)CN(C)C2=O | nt | nt | nt | i | nt
CNC(=O)C1=C[C@H](c2csc3ccccc23)C[C@H](OCc2ccc(CO)cc2)O1 | i | i | i | nt | i
C=CCn1c(=NC(=O)c2cc(Cl)sc2Cl)sc2cc(S(N)(=O)=O)ccc21 | nt | nt | nt | 43.7 | nt
Cc1ccc(-c2[nH]c(-c3ccc(C(=O)O)cc3)nc2-c2ccccc2)cc1 | i | i | i | i | i
c1ccc(C[C@H]2CNCCN2CCCCC2CCCCC2)cc1 | nt | i | i | 57 | i

High-throughput results deposited in PubChem BioAssay by Broad Institute.
